Experimental data as given in ChEMBL document CHEMBL1135768, “Design, synthesis, and SAR of tachykinin antagonists: modulation of balance in NK(1)/NK(2) receptor antagonist activity” (J Med Chem, 2002).

Tests used:
[1] = Bioavailability in dog (dose 1-10 uM/kg i.v.); assay type: ADME, organism-based, Canis lupus familiaris; conditions: in vivo, iv
Method in brief: (§1)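 Compound given to rat (n = 3) or dog (n = 1) by iv bolus at 1–10 μmol/kg, or orally at 10–100 μmol/kg, as a solution in 75% poly(ethylene glycol) 400 in normal saline.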

[2] = biological target: Substance-P receptor (Cavia porcellus) (UniProt P30547); test: In vivo binding affinity towards Tachykinin receptor 1 after oral administration in presence of agonist ASMSP in guinea pig pulmonary tissue in lung plasma extravation assay; assay type: organism-based
Sequence of Substance-P receptor (Cavia porcellus) (P30547 whole entry): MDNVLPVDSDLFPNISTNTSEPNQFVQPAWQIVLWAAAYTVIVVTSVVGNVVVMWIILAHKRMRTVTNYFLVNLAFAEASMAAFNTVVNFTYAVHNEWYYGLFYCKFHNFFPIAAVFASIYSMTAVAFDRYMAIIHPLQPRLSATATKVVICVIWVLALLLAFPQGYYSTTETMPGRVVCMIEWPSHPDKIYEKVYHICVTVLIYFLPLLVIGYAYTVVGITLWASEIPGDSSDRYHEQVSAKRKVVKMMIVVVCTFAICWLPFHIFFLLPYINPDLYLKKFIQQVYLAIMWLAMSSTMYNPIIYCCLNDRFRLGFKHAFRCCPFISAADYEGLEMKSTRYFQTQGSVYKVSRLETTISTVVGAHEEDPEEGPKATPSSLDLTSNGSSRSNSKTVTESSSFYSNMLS
Method in brief: (§2)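 Guinea pig lung plasma extravasation model. Antagonist dosed orally; NK1-selective agonist ASMSP challenge 2 h postdose. Single ED50 calculated from dose response in three to six animals per dose over 4–5 dose levels, doses staggered across several days.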

[3] = biological target: Substance-P receptor (Homo sapiens, UniProt P25103); test: Inhibition of binding of [3H]SP to Tachykinin receptor 1 of human tachykinin receptor expressed in mouse erythroleukemia cells; assay type: cell-based
Sequence of Substance-P receptor (P25103 whole entry): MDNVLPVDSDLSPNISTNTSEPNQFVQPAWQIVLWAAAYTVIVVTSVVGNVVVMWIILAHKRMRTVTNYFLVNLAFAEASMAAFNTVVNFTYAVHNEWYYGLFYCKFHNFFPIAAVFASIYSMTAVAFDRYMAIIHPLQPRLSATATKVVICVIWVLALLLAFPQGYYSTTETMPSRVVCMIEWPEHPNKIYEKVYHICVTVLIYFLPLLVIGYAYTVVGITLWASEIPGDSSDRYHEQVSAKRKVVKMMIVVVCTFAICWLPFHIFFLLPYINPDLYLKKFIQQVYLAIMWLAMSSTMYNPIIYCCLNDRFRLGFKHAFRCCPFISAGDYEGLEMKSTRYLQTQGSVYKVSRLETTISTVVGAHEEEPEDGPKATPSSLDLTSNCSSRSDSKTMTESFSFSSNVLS

[4] = biological target: T1, Neuromedin-K receptor (Homo sapiens, UniProt P29371); test: Inhibition of binding of [125I]MPNI to human Tachykinin receptor 3 (NK3) expressed in mouse erythroleukemia cells; assay type: cell-based
T1 sequence (P29371 whole entry): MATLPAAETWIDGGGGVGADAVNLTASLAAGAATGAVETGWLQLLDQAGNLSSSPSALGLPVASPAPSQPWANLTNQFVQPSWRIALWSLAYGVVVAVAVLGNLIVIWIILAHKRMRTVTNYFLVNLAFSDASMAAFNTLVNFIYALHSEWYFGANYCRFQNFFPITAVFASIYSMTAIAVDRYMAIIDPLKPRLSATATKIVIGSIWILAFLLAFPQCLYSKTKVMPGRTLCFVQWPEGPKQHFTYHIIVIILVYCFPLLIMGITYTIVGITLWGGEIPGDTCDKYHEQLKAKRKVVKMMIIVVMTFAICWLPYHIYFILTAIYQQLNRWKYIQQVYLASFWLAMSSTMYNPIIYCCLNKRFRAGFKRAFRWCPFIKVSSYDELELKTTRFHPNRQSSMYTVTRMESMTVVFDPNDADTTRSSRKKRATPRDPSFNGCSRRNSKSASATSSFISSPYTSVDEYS

[5] = Bioavailability in rat (dose 1-10 uM/kg i.v.); assay type: ADME, organism-based; conditions: in vivo, iv; method in brief: as §1
[6] = biological target: T2, Substance-K receptor (Homo sapiens, UniProt P21452); test: Inhibition of binding of [3H]NKA to human Tachykinin receptor 2 (NK2) in mouse erythroleukemia cells
T2 sequence (P21452 whole entry): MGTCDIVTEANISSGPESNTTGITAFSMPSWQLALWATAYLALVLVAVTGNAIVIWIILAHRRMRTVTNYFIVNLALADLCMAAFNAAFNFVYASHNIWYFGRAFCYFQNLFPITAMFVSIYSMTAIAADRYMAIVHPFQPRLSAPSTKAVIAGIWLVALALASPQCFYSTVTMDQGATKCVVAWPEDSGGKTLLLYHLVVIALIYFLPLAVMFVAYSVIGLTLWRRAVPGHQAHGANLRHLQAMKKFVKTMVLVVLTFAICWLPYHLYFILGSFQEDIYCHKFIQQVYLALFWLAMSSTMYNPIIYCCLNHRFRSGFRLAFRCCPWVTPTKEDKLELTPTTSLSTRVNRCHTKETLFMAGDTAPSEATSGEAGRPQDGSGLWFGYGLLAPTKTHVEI

[7] = biological target: T3, Substance-K receptor (Cavia porcellus) (UniProt Q64077); test: In vivo binding affinity towards Tachykinin receptor 2 (NK2) after oral administration in presence of agonist BANK in guinea pig pulmonary tissue in pulmonary mechanics assay
T3 sequence (whole entry): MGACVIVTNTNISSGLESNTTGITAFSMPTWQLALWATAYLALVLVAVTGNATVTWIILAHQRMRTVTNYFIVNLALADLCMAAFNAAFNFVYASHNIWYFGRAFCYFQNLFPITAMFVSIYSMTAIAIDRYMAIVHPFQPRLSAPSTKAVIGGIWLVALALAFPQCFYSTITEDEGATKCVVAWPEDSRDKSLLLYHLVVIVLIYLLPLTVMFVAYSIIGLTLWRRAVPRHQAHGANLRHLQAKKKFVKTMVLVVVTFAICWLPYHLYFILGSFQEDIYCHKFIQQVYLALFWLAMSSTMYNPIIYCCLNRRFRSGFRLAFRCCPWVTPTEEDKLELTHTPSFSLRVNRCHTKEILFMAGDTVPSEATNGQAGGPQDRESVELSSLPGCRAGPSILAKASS

[8] = biological target: T4, Substance-K receptor (Oryctolagus cuniculus) (UniProt P79218); test: Tested for the binding affinity towards tachykinin receptor 2 (NK2) in rabbit pulmonary artery tissue
T4 sequence (whole entry): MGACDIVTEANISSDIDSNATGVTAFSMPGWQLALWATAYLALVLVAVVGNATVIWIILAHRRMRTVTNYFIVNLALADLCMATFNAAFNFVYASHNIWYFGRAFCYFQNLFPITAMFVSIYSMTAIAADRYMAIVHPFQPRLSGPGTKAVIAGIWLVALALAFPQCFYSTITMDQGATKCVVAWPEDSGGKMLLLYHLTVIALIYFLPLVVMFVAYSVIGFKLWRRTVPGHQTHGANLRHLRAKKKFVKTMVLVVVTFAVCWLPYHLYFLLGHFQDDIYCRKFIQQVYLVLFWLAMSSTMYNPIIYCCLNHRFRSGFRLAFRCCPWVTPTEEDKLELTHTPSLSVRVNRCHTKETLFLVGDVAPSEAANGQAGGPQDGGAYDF

[9] = biological target: Substance-P receptor (Cavia porcellus) (UniProt P30547); test: Effective dose concentration required for In vivo binding affinity towards Tachykinin receptor 1 after oral administration in presence of agonist ASMSP in guinea pig pulmonary tissue in lung plasma extravation assay; assay type: organism-based; method in brief: as §2
[10] = biological target: T3, Substance-K receptor (Cavia porcellus); test: Effective dose concentration required for In vivo binding affinity towards Tachykinin receptor 2 (NK2) receptor after oral administration in presence of agonist BANK in guinea pig pulmonary tissue in pulmonary mechanics assay
[11] = biological target: T2, Substance-K receptor; test: Inhibition of binding of [3H]NKA to human Tachykinin receptor 2 (NK2) expressed in mouse erythroleukemia cells; assay type: cell-based
[12] = biological target: T3, Substance-K receptor (Cavia porcellus); test: In vivo potency as dose ratio (ED50 ratio for Tachykinin receptor 2 (NK2) in presence and absence of antagonist) in guinea pig PMM after intravenous administration at a dose 10 uM/Kg
[13] = biological target: T3, Substance-K receptor (Cavia porcellus); test: In vivo potency as dose ratio (ED50 ratio for Tachykinin receptor 2 (NK2) in presence and absence of antagonist) in guinea pig PMM after oral administration at a dose 30 uM/Kg
[14] = test system: Substance-P receptor (Oryctolagus cuniculus); test: Tested for the binding affinity towards tachykinin receptor 1 (NK1) in rabbit pulmonary artery tissue
[15] = biological target: Substance-P receptor (Cavia porcellus) (UniProt P30547); test: In vivo potency as dose ratio (ED50 ratio for Tachykinin receptor 1 in presence and absence of antagonist) in guinea pig PMM after oral administration at a dose 30 uM/Kg
[16] = biological target: Substance-P receptor (Cavia porcellus) (UniProt P30547); test: In vivo potency as dose ratio (ED50 ratio for Tachykinin receptor 1 in presence and absence of antagonist) in guinea pig PMM after intravenous administration at a dose 10 uM/Kg
[17] = biological target: T3, Substance-K receptor (Cavia porcellus); test: In vivo binding affinity towards Tachykinin receptor 2 (NK2) receptor after oral administration in presence of agonist BANK in guinea pig pulmonary tissue in pulmonary mechanics assay

Structure (SMILES): COc1ccc(C2CCN(CC[C@H](CN(C)C(=O)c3cc(C#N)cc4ccccc34)c3ccc(Cl)c(Cl)c3)CC2)c([S@+](C)[O-])c1
- bioavailability [1]: 18%
- ED50 [2]: 1 µmol/kg
- Ki [3]: 0.14 nM
- Ki [4]: 39 nM
- bioavailability [5]: 7%
- Ki [6]: 0.34 nM
- ED50 [7]: 3 µmol/kg
- pKB [8]: 8.7

Structure (SMILES): CN(C[C@@H](CCN1CCC(c2ccccc2[S@+](C)[O-])CC1)c1ccc(Cl)c(Cl)c1)C(=O)c1cc(C#N)cc2ccccc12
- bioavailability [1]: 18%
- ED50 [9]: 0.6 µmol/kg
- ED50 [10]: 13 µmol/kg
- Ki [3]: 0.12 nM
- bioavailability [5]: 9%
- Ki [11]: 0.64 nM
- pKB [8]: 8.26

Structure (SMILES): CNC(=O)C1(N2CCCCC2=O)CCN(CC[C@H](CN(C)C(=O)c2c(OC)c(C#N)cc3ccccc23)c2ccc(Cl)c(Cl)c2)CC1
- dose ratio [12]: 155
- dose ratio [13]: 49
- pKB [14]: 8.7
- ED50 [2]: 0.5 µmol/kg
- Ki [3]: 0.27 nM
- Ki [4]: 9.4 nM
- dose ratio [15]: 50
- dose ratio [16]: 384
- ED50 [17]: 9.3 µmol/kg
- Ki [11]: 35 nM
- pKB [8]: 8.2
